Results published in ChEMBL document CHEMBL3612027, “Substrate-guided optimization of the syringolins yields potent proteasome inhibitors with activity against leukemia cell lines” (Bioorg Med Chem, 2015).

Assays:
Format in all cases: functional
OVCAR-4 = assay: Cytotoxicity against human OVCAR4 cells assessed as cell growth at 10 uM after 48 hrs relative to control; settings: OVCAR-4, 48 h, read-out: Activity
Procedure, shortened: (§1)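 Run at the National Cancer Institute as a single-dose screen across its 60-cell-line cancer panel. Compound was tested at 10 micromolar, and growth was expressed as a percentage of negative-control cultures.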

PC-3 = assay: Cytotoxicity against human PC3 cells assessed as cell growth at 10 uM after 48 hrs relative to control; settings: PC-3, 48 h, read-out: Activity; procedure, shortened: as §1
UACC-62 = assay: Cytotoxicity against human UACC62 cells assessed as cell growth at 10 uM after 48 hrs relative to control; settings: UACC-62, 48 h, read-out: Activity
Procedure, shortened: (§2)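 Submitted to the National Cancer Institute for a single-dose screen at 10 micromolar against 60 cancer cell lines. Growth is expressed relative to negative-control cultures.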

MDA-MB-468 = assay: Cytotoxicity against human MDA-MB-468 cells assessed as cell growth at 10 uM after 48 hrs relative to control; settings: MDA-MB-468, 48 h, read-out: Activity; procedure, shortened: as §1
SF-268 = assay: Cytotoxicity against human SF268 cells assessed as cell growth at 10 uM after 48 hrs relative to control; settings: SF-268, 48 h, read-out: Activity; procedure, shortened: as §1
MOLT-4 [1] = assay: Cytotoxicity against human MOLT4 cells assessed as cell growth at 10 uM after 48 hrs relative to control; settings: MOLT-4, 48 h, read-out: Activity; procedure, shortened: as §1
A549 = assay: Cytotoxicity against human A549 cells assessed as cell growth at 10 uM after 48 hrs relative to control; settings: A549, 48 h, read-out: Activity; procedure, shortened: as §1
RPMI-8226 = assay: Cytotoxicity against human RPMI8226 cells assessed as cell growth at 10 uM after 48 hrs relative to control; settings: RPMI-8226, 48 h, read-out: Activity; procedure, shortened: as §1
MOLT-4 [2] = assay: Cytotoxicity against human MOLT4 cells after 48 hrs; settings: MOLT-4, 48 h
SK-MEL-28 = assay: Cytotoxicity against human SK-MEL-28 cells assessed as cell growth at 10 uM after 48 hrs relative to control; settings: SK-MEL-28, 48 h, read-out: Activity; procedure, shortened: as §1
BT-549 = assay: Cytotoxicity against human BT549 cells assessed as cell growth at 10 uM after 48 hrs relative to control; settings: BT-549, 48 h, read-out: Activity; procedure, shortened: as §1
Malme-3M = assay: Cytotoxicity against human MALME-3M cells assessed as cell growth at 10 uM after 48 hrs relative to control; settings: read-out: Activity; procedure, shortened: as §1
HT-29 = assay: Cytotoxicity against human HT-29 cells assessed as cell growth at 10 uM after 48 hrs relative to control; settings: HT-29, 48 h, read-out: Activity; procedure, shortened: as §1
T47D = assay: Cytotoxicity against human T47D cells assessed as cell growth at 10 uM after 48 hrs relative to control; settings: read-out: Activity; procedure, shortened: as §2
SR [3] = assay: Cytotoxicity against human SR cells assessed as cell growth at 10 uM after 48 hrs relative to control; settings: read-out: Activity; procedure, shortened: as §2
HOP-62 = assay: Cytotoxicity against human HOP62 cells assessed as cell growth at 10 uM after 48 hrs relative to control; settings: HOP-62, 48 h, read-out: Activity; procedure, shortened: as §1
NCI-H322M = assay: Cytotoxicity against human NCI-H322M cells assessed as cell growth at 10 uM after 48 hrs relative to control; settings: read-out: Activity; procedure, shortened: as §1
K562 [4] = assay: Cytotoxicity against human K562 cells assessed as cell growth at 10 uM after 48 hrs relative to control; settings: K562, 48 h, read-out: Activity; procedure, shortened: as §1
SF-539 = assay: Cytotoxicity against human SF539 cells assessed as cell growth at 10 uM after 48 hrs relative to control; settings: SF-539, 48 h, read-out: Activity; procedure, shortened: as §1
TK-10 = assay: Cytotoxicity against human TK10 cells assessed as cell growth at 10 uM after 48 hrs relative to control; settings: TK-10, 48 h, read-out: Activity; procedure, shortened: as §2
SK-OV-3 = assay: Cytotoxicity against human SKOV3 cells assessed as cell growth at 10 uM after 48 hrs relative to control; settings: SK-OV-3, 48 h, read-out: Activity; procedure, shortened: as §1
K562 [5] = assay: Cytotoxicity against human K562 cells after 48 hrs; settings: K562, 48 h
SR [6] = assay: Cytotoxicity against human SR cells after 48 hrs
Procedure, shortened: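 Dose-dependent growth inhibition was assessed at the National Cancer Institute against its cancer cell line panel as a follow-up to the 10 micromolar single-dose screen.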

NCI-H460 = assay: Cytotoxicity against human NCI-H460 cells assessed as cell growth at 10 uM after 48 hrs relative to control; settings: NCI-H460, 48 h, read-out: Activity; procedure, shortened: as §1
HOP-92 = assay: Cytotoxicity against human HOP92 cells assessed as cell growth at 10 uM after 48 hrs relative to control; settings: HOP-92, 48 h, read-out: Activity; procedure, shortened: as §1
UO-31 = assay: Cytotoxicity against human UO31 cells assessed as cell growth at 10 uM after 48 hrs relative to control; settings: UO-31, 48 h, read-out: Activity; procedure, shortened: as §2
DU-145 = assay: Cytotoxicity against human DU145 cells assessed as cell growth at 10 uM after 48 hrs relative to control; settings: DU-145, 48 h, read-out: Activity; procedure, shortened: as §1
[7] = Cytotoxicity against human RPMI-8226 cells after 48 hrs; settings: RPMI-8226, 48 h
ACHN = assay: Cytotoxicity against human ACHN cells assessed as cell growth at 10 uM after 48 hrs relative to control; settings: read-out: Activity; procedure, shortened: as §1
SNB-19 = assay: Cytotoxicity against human SNB19 cells assessed as cell growth at 10 uM after 48 hrs relative to control; settings: SNB-19, 48 h, read-out: Activity; procedure, shortened: as §2
NCI-H522 = assay: Cytotoxicity against human NCI-H522 cells assessed as cell growth at 10 uM after 48 hrs relative to control; settings: NCI-H522, 48 h, read-out: Activity; procedure, shortened: as §1

| SMILES | growth at 10 µM (OVCAR-4) | growth at 10 µM (PC-3) | growth at 10 µM (UACC-62) | growth at 10 µM (SF-268) | growth at 10 µM (MOLT-4 [1]) | growth at 10 µM (A549) | growth at 10 µM (RPMI-8226) | growth at 10 µM (SK-MEL-28) | growth at 10 µM (BT-549) | growth at 10 µM (Malme-3M) | growth at 10 µM (HT-29) | growth at 10 µM (T47D) | growth at 10 µM (SR [3]) | growth at 10 µM (HOP-62) | growth at 10 µM (NCI-H322M) | growth at 10 µM (K562 [4]) | growth at 10 µM (SF-539) | growth at 10 µM (TK-10) | growth at 10 µM (SK-OV-3) | growth at 10 µM (NCI-H460) | other results |
| --- | --- | --- | --- | --- | --- | --- | --- | --- | --- | --- | --- | --- | --- | --- | --- | --- | --- | --- | --- | --- | --- |
| COC(=O)[C@@H](NC(=O)N[C@H](C(=O)N[C@H]1CCCCNC(=O)/C=C/[C@H](C(C)C)NC1=O)C(C)C)C(C)C | 6.22% | 62% | 13.3% | -20.1% | 10.2% | 42.1% | 15.2% | 30.2% | 5.44% | 29.9% | 11.7% | -31.7% | 7.05% | 22.9% | 77% | 40.5% | -19.4% | 85.8% | 47.5% | 28.9% | growth at 10 µM (MDA-MB-468): -0.21%; GI50 (MOLT-4 [2]): 4.73 µM; GI50 (K562 [5]): 6.12 µM; GI50 (SR [6]): 5.13 µM; growth at 10 µM (HOP-92): -8.79%; growth at 10 µM (UO-31): 82.2%; growth at 10 µM (DU-145): 42%; GI50 [7]: 3.97 µM; growth at 10 µM (ACHN): 96.4%; growth at 10 µM (SNB-19): 34% |
| COC(=O)[C@@H](NC(=O)N[C@H](C(=O)N[C@H]1CCCCNC(=O)/C=C/[C@H](Cc2c[nH]c3ccccc23)NC1=O)C(C)C)C(C)C | 2.98% | 76.3% | 60.7% | 9.42% | 8.54% | 77.5% | 19% | 41.9% | 8.05% | 47.9% | 3.42% | -9.26% | 9.87% | 95% | 76.2% | 52% | -14.4% | 94.1% | 15.4% | 45.5% | growth at 10 µM (NCI-H522): -17.8%; growth at 10 µM (HOP-92): 18%; growth at 10 µM (UO-31): 94.3%; growth at 10 µM (DU-145): 52%; growth at 10 µM (ACHN): 90.8%; growth at 10 µM (SNB-19): 41.7% |
| COC(=O)[C@@H](NC(=O)N[C@@H](Cc1ccccc1)C(=O)N[C@H]1CCCCNC(=O)/C=C/[C@H](Cc2c[nH]c3ccccc23)NC1=O)C(C)C | 102% | 103% | 79.3% | 78.8% | 13.9% | 95.5% | 21.2% | 62.7% | 26.6% | 94% | 29.7% | 34.4% | 21.9% | 113% | 99.4% | 82.1% | 17.5% | 101% | 95.4% | 99.1% | growth at 10 µM (MDA-MB-468): 18%; GI50 (MOLT-4 [2]): 0.599 µM; growth at 10 µM (NCI-H522): -0.14%; GI50 (K562 [5]): 2.94 µM; GI50 (SR [6]): 0.453 µM; growth at 10 µM (HOP-92): 91.3%; growth at 10 µM (UO-31): 84%; growth at 10 µM (DU-145): 95.1%; GI50 [7]: 0.343 µM; growth at 10 µM (ACHN): 101%; growth at 10 µM (SNB-19): 51.2% |
